ChEMBL document CHEMBL2440040, “Synthesis of 4″-O-desosaminyl clarithromycin derivatives and their anti-bacterial activities” (2013)
Values after ≈ are worked out from the molar mass of the structure shown.

Columns and labels:
Format in all cases: functional
[1] = system: Streptococcus pneumoniae; assay: Antibacterial activity against erythromycin-sensitive Streptococcus pneumoniae 12-4 by broth microdilution method
[2] = system: Staphylococcus aureus; assay: Antibacterial activity against methicillin-sensitive Staphylococcus aureus ATCC 29213 by broth microdilution method
In short: (§1)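 Strains obtained from the Institute of Medicinal Biotechnology, Academy of Medical Sciences & Peking Union Medical College. MIC determined in vitro by broth microdilution following NCCLS recommendations.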

[3] = system: Staphylococcus epidermidis; assay: Antibacterial activity against methicillin-sensitive Staphylococcus epidermidis ATCC 12228 by broth microdilution method; in short: as §1
[4] = system: Streptococcus pneumoniae; assay: Antibacterial activity against erythromycin-resistant Streptococcus pneumoniae 12-6 by broth microdilution method
[5] = system: Staphylococcus aureus; assay: Antibacterial activity against methicillin-resistant Staphylococcus aureus 12-31 by broth microdilution method
[6] = system: Streptococcus pneumoniae; assay: Antibacterial activity against erythromycin-sensitive Streptococcus pneumoniae 12-8 by broth microdilution method; in short: as §1
[7] = system: Streptococcus pneumoniae; assay: Antibacterial activity against erythromycin-resistant Streptococcus pneumoniae 12-5 by broth microdilution method
[8] = system: Streptococcus pneumoniae; assay: Antibacterial activity against erythromycin-sensitive Streptococcus pneumoniae 12-1 by broth microdilution method; in short: as §1
[9] = system: Streptococcus pyogenes; assay: Antibacterial activity against erythromycin-sensitive Streptococcus pyogenes ATCC 19625 by broth microdilution method; in short: as §1
[10] = system: Staphylococcus epidermidis; assay: Antibacterial activity against methicillin-sensitive Staphylococcus epidermidis 11-20 by broth microdilution method; in short: as §1
[11] = system: Streptococcus pyogenes; assay: Antibacterial activity against erythromycin-resistant Streptococcus pyogenes 11-2 by broth microdilution method
[12] = system: Staphylococcus epidermidis; assay: Antibacterial activity against methicillin-resistant Staphylococcus epidermidis 12-11 by broth microdilution method
[13] = system: Streptococcus pneumoniae; assay: Antibacterial activity against erythromycin-sensitive Streptococcus pneumoniae 12-10 by broth microdilution method; in short: as §1
[14] = system: Staphylococcus epidermidis; assay: Antibacterial activity against methicillin-resistant Staphylococcus epidermidis 12-4 by broth microdilution method
[15] = system: Streptococcus pneumoniae; assay: Antibacterial activity against erythromycin-sensitive Streptococcus pneumoniae 12-14 by broth microdilution method; in short: as §1
[16] = system: Staphylococcus aureus; assay: Antibacterial activity against methicillin-sensitive Staphylococcus aureus 12-32 by broth microdilution method; in short: as §1
[17] = system: Staphylococcus epidermidis; assay: Antibacterial activity against methicillin-sensitive Staphylococcus epidermidis 12-5 by broth microdilution method; in short: as §1

Row | SMILES | MIC [1] [µg/mL] | MIC [2] [µg/mL] | MIC [3] [µg/mL] | MIC [4] [µg/mL] | MIC [5] [µg/mL] | MIC [6] [µg/mL] | MIC [7] [µg/mL] | MIC [8] [µg/mL] | MIC [9] [µg/mL] | MIC [10] [µg/mL] | MIC [11] [µg/mL] | MIC [12] [µg/mL] | MIC [13] [µg/mL] | MIC [14] [µg/mL] | MIC [15] [µg/mL] | MIC [16] [µg/mL] | MIC [17] [µg/mL]
1 | CC[C@H]1OC(=O)[C@H](C)[C@@H](O[C@H]2C[C@@](C)(OC)[C@@H](O[C@@H]3O[C@H](C)[C@@H](OCc4ccccc4)[C@H](N(C)C)[C@H]3OC(=O)c3ccccc3)[C@H](C)O2)[C@H](C)[C@@H](O[C@@H]2O[C@H](C)C[C@H](N(C)C)[C@H]2O)[C@@](C)(OC)C[C@@H](C)C(=O)[C@H](C)[C@H]2OC(=O)O[C@@]21C | > 32 | > 32 | > 32 | > 32 | > 32 | 16 (≈ 14 µM) | > 32 | > 32 | > 32 | > 32 | > 32 | > 32 | > 32 | > 32 | > 32 | > 32 | > 32
2 | CC[C@H]1OC(=O)[C@H](C)[C@@H](O[C@H]2C[C@@](C)(OC)[C@@H](O[C@@H]3O[C@H](C)[C@@H](OCc4ccccc4)[C@H](N(C)C)[C@H]3OC(=O)c3ccccc3)[C@H](C)O2)[C@H](C)[C@@H](O[C@@H]2O[C@H](C)C[C@H](N(C)C)[C@H]2O)[C@@](C)(OC)C[C@@H](C)C(=O)[C@H](C)[C@@H](O)[C@]1(C)O | 32 (≈ 28.7 µM) | > 32 | > 32 | 32 (≈ 28.7 µM) | > 32 | 2 (≈ 1.79 µM) | 32 (≈ 28.7 µM) | > 32 | > 32 | > 32 | > 32 | > 32 | 16 (≈ 14.3 µM) | > 32 | 32 (≈ 28.7 µM) | > 32 | > 32
3 | CC[C@H]1OC(=O)[C@H](C)[C@@H](O[C@H]2C[C@@](C)(OC)[C@@H](O[C@@H]3O[C@H](C)[C@@H](OCc4ccccc4)[C@H](N(C)C)[C@H]3O)[C@H](C)O2)[C@H](C)[C@@H](O[C@@H]2O[C@H](C)C[C@H](N(C)C)[C@H]2O)[C@@](C)(OC)C[C@@H](C)C(=O)[C@H](C)[C@@H](O)[C@]1(C)O | 32 (≈ 31.6 µM) | > 32 | > 32 | 32 (≈ 31.6 µM) | > 32 | 32 (≈ 31.6 µM) | 32 (≈ 31.6 µM) | 32 (≈ 31.6 µM) | 32 (≈ 31.6 µM) | > 32 | > 32 | > 32 | 32 (≈ 31.6 µM) | > 32 | 32 (≈ 31.6 µM) | > 32 | > 32
4 | CC[C@H]1OC(=O)[C@H](C)[C@@H](O[C@H]2C[C@@](C)(OC)[C@@H](O[C@@H]3O[C@H](C)[C@@H](O)[C@H](N(C)C)[C@H]3OC(=O)c3ccccc3)[C@H](C)O2)[C@H](C)[C@@H](O[C@@H]2O[C@H](C)C[C@H](N(C)C)[C@H]2O)[C@@](C)(OC)C[C@@H](C)C(=O)[C@H](C)[C@@H](O)[C@]1(C)O | 32 (≈ 31.2 µM) | 16 (≈ 15.6 µM) | > 32 | > 32 | > 32 | 4 (≈ 3.9 µM) | 32 (≈ 31.2 µM) | > 32 | 8 (≈ 7.8 µM) | 32 (≈ 31.2 µM) | > 32 | 16 (≈ 15.6 µM) | 16 (≈ 15.6 µM) | 16 (≈ 15.6 µM) | 16 (≈ 15.6 µM) | > 32 | 32 (≈ 31.2 µM)
5 | CC[C@H]1OC(=O)[C@H](C)[C@@H](O[C@H]2C[C@@](C)(OC)[C@@H](O[C@@H]3O[C@H](C)[C@@H](O)[C@H](N(C)C)[C@H]3O)[C@H](C)O2)[C@H](C)[C@@H](O[C@@H]2O[C@H](C)C[C@H](N(C)C)[C@H]2O)[C@@](C)(OC)C[C@@H](C)C(=O)[C@H](C)[C@@H](O)[C@]1(C)O | 16 (≈ 17.4 µM) | 4 (≈ 4.34 µM) | 16 (≈ 17.4 µM) | 32 (≈ 34.7 µM) | > 32 | 2 (≈ 2.17 µM) | 16 (≈ 17.4 µM) | 2 (≈ 2.17 µM) | 2 (≈ 2.17 µM) | 8 (≈ 8.68 µM) | > 32 | 2 (≈ 2.17 µM) | 2 (≈ 2.17 µM) | 4 (≈ 4.34 µM) | 4 (≈ 4.34 µM) | 16 (≈ 17.4 µM) | 16 (≈ 17.4 µM)
6 | CC[C@H]1OC(=O)[C@H](C)[C@@H](O[C@H]2C[C@@](C)(OC)[C@@H](O[C@@H]3O[C@H](C)[C@@H](OCc4ccccc4)[C@H](N(C)C)[C@H]3O)[C@H](C)O2)[C@H](C)[C@@H](O[C@@H]2O[C@H](C)C[C@H](N(C)C)[C@H]2O)[C@@](C)(OC)C[C@@H](C)C(=O)[C@H](C)[C@H]2OC(=O)O[C@@]21C | 32 (≈ 30.8 µM) | 16 (≈ 15.4 µM) | > 32 | 32 (≈ 30.8 µM) | > 32 | 2 (≈ 1.93 µM) | 32 (≈ 30.8 µM) | 2 (≈ 1.93 µM) | 2 (≈ 1.93 µM) | 16 (≈ 15.4 µM) | > 32 | 16 (≈ 15.4 µM) | 1 (≈ 0.964 µM) | > 32 | 4 (≈ 3.86 µM) | 16 (≈ 15.4 µM) | 16 (≈ 15.4 µM)
7 | CC[C@H]1OC(=O)[C@H](C)[C@@H](O[C@H]2C[C@@](C)(OC)[C@@H](O[C@@H]3O[C@H](C)[C@@H](O)[C@H](N(C)C)[C@H]3OC(=O)c3ccccc3)[C@H](C)O2)[C@H](C)[C@@H](O[C@@H]2O[C@H](C)C[C@H](N(C)C)[C@H]2O)[C@@](C)(OC)C[C@@H](C)C(=O)[C@H](C)[C@H]2OC(=O)O[C@@]21C | 16 (≈ 15.2 µM) | 2 (≈ 1.9 µM) | 2 (≈ 1.9 µM) | 32 (≈ 30.4 µM) | > 32 | 1 (≈ 0.951 µM) | 32 (≈ 30.4 µM) | 1 (≈ 0.951 µM) | 1 (≈ 0.951 µM) | 4 (≈ 3.8 µM) | 32 (≈ 30.4 µM) | ≤ 1 | 2 (≈ 1.9 µM) | 8 (≈ 7.61 µM) | 2 (≈ 1.9 µM) | 2 (≈ 1.9 µM) | 2 (≈ 1.9 µM)
8 | CC[C@H]1OC(=O)[C@H](C)[C@@H](O[C@H]2C[C@@](C)(OC)[C@@H](O[C@@H]3O[C@H](C)[C@@H](O)[C@H](N(C)C)[C@H]3O)[C@H](C)O2)[C@H](C)[C@@H](O[C@@H]2O[C@H](C)C[C@H](N(C)C)[C@H]2O)[C@@](C)(OC)C[C@@H](C)C(=O)[C@H](C)[C@H]2OC(=O)O[C@@]21C | 4 (≈ 4.22 µM) | 16 (≈ 16.9 µM) | 32 (≈ 33.8 µM) | 16 (≈ 16.9 µM) | > 32 | 1 (≈ 1.06 µM) | 16 (≈ 16.9 µM) | 2 (≈ 2.11 µM) | 2 (≈ 2.11 µM) | 16 (≈ 16.9 µM) | 16 (≈ 16.9 µM) | 16 (≈ 16.9 µM) | 1 (≈ 1.06 µM) | 32 (≈ 33.8 µM) | 2 (≈ 2.11 µM) | 32 (≈ 33.8 µM) | 16 (≈ 16.9 µM)
9 | CC[C@H]1OC(=O)[C@H](C)[C@@H](O[C@H]2C[C@@](C)(OC)[C@@H](O[C@@H]3O[C@H](C)[C@@H](O)[C@H](N(C)C)[C@H]3OC(=O)c3ccccc3)[C@H](C)O2)[C@H](C)[C@@H](O[C@@H]2O[C@H](C)C[C@H](N(C)C)[C@H]2O)[C@@](C)(OC)C[C@@H](C)C(=O)/C(C)=C/[C@]1(C)O | > 32 | > 32 | 32 (≈ 31.8 µM) | > 32 | > 32 | 16 (≈ 15.9 µM) | > 32 | 1 (≈ 0.993 µM) | 1 (≈ 0.993 µM) | > 32 | > 32 | 32 (≈ 31.8 µM) | > 32 | > 32 | > 32 | > 32 | 32 (≈ 31.8 µM)
